Screens (PubChem BioAssay)
A selection: hits, their analogues and other compounds. The true share with any hit is near 3.4%.
Wee1 degr inh = human Wee1 degradation inhibition, primary screen | 220,000 compounds, 1.2% hits | reporter increase, % at 5 µM | HeLa Luc-Wee1K328M stability, luciferase luminescence; 100% = proteasome inhibitor MG132 effect | P30291;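 active means activation above the mean of all tested compounds plus 3 SD, set per screening run, cut at about 8.8% in these data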;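 further: cells exposed to compound for 20 h before luminescence read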
HMGR II inh = blocks class II HMG-CoA reductase of Enterococcus faecalis; purified E. faecalis HMGR, NADPH absorbance 340 nm kinetic; inhibition, % at 10 µM; AID 1066; 190,000 compounds, 0.41% hits;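 active means inhibition above a set limit, the median over all tested compounds plus 3 SD, cut at about 9.5% in these data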;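 further: enzyme runs in reverse so mevalonate oxidation gives rising NADPH absorbance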
RanGTP-Impb inh = disruptors of Ran-importin-beta complex formation – biochemical, FRET, CFP-Ran, YFP-importin-beta, homogeneous, primary screen. inhibition, % (concentration not given with the values). 300,000 compounds, 1.1% hits. cell-free CFP-Ran/YFP-importin-beta FRET ratio;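 active means more than half of the replicate wells show a fall in the fluorescence ratio signal beyond about 16%, limit read from the data, passing the limit was not always enough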
Runt-SMMHC FRET = Runt domain-CBFb-SMMHC interaction inhibition; 220,000 compounds, 0.74% hits; Q01196+Q13951; Cerulean-Runt/Venus-CBFb-SMMHC FRET ratio 530/480, 1 h; inhibition, % at 20 µM;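 active means mean inhibition across duplicate retests at 20 µM reaching about 50%, limit read from the data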;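 further: inhibitors lower the FRET ratio by blocking Runt binding to CBFb-SMMHC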
PHOSPHO1 inh = PHOSPHO1 (human) inhibition; recombinant PHOSPHO1, absorbance phosphatase assay; 290,000 compounds, 1.1% hits; Q8TCT1; inhibition, % at 13.3 µM; in the data active means inhibition above about 60%
Target sequence (Q8TCT1 whole entry, looked up): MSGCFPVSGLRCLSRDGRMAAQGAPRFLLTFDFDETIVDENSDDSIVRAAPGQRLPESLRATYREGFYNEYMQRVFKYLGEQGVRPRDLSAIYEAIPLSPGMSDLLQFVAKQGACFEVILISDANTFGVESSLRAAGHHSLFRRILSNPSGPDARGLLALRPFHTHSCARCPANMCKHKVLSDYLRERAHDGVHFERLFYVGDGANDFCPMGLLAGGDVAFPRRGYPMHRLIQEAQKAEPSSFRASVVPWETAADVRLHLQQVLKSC
Runt-CBFb FRET = blocks binding of human RUNX1 Runt domain to CBFb; Cerulean-Runt/Venus-CBFb FRET ratio 530/480, 1 h; inhibition, % at 20 µM; 220,000 compounds, 0.46% hits; AID 1496;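 active means inhibition over about 50% at 20 µM in the single-dose screen, limit read from the data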
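Measured by: fluorescence energy transfer, 422 nm excitation, 530/480 nm emission; Assay system: Cerulean-Runt domain; Medium: Tris pH 7.5 buffer with BSA; Measure: loss of energy transfer signal; Controls: 5 µM unlabeled CBFb as full-inhibition high control; Incubation: protein complex preformed 1 h, compound exposure 1 h, room temperature, dark.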
A number is an active result.

`O=C(CSCc1ccccc1)N1CCN(c2ccccc2)CC1` gave Wee1 degr inh 9.0, HMGR II inh inactive, RanGTP-Impb inh inactive, Runt-SMMHC FRET inactive, PHOSPHO1 inh inactive and Runt-CBFb FRET inactive.
Cc1cc([N+](=O)[O-])nn1CC(=O)NNC(=S)Nc1ccc(Cl)cc1 was read as Wee1 degr inh inactive, HMGR II inh inactive, RanGTP-Impb inh inactive, Runt-SMMHC FRET inactive, PHOSPHO1 inh 93 and Runt-CBFb FRET inactive.
N=c1sccn1CC(=O)Nc1cc(Cl)ccc1Oc1ccccc1 was read as Wee1 degr inh inactive, HMGR II inh inactive, RanGTP-Impb inh inactive, Runt-SMMHC FRET inactive, PHOSPHO1 inh 68.8 and Runt-CBFb FRET inactive.
Screening COc1cc2c(cc1OC)C(NNC(=O)c1ccc(Br)o1)=NC(C)(C)C2 returned RanGTP-Impb inh inactive and PHOSPHO1 inh inactive.
Screening COc1ccc(C(=O)NC(=S)N2CCC(C)CC2)cc1 returned Wee1 degr inh inactive, HMGR II inh inactive, RanGTP-Impb inh inactive, Runt-SMMHC FRET inactive, PHOSPHO1 inh 69 and Runt-CBFb FRET inactive.
For CCOC(=O)c1cc2ccc3ccccc3c2oc1=O the results were RanGTP-Impb inh 73 and PHOSPHO1 inh inactive.
For Cc1ccc(Nc2nc(CSc3nnc(-c4ccncc4)n3C)cs2)cc1 the results were Wee1 degr inh inactive, HMGR II inh inactive, RanGTP-Impb inh inactive, Runt-SMMHC FRET inactive, PHOSPHO1 inh inactive and Runt-CBFb FRET inactive.
Screening CCOC(=O)c1nn(-c2ccccc2)c(C)c1C(C)=O returned Wee1 degr inh inactive, HMGR II inh inactive, RanGTP-Impb inh inactive, Runt-SMMHC FRET inactive, PHOSPHO1 inh inactive and Runt-CBFb FRET inactive.
CCCOc1ccc(CCc2n[nH]c(=S)n2Cc2ccccc2)cc1 was read as Wee1 degr inh inactive, HMGR II inh inactive, RanGTP-Impb inh inactive, Runt-SMMHC FRET inactive, PHOSPHO1 inh 79.0 and Runt-CBFb FRET inactive.
Screening CCOc1cc(/C=N\NC(=O)OC)ccc1OC(=O)c1ccco1 returned Wee1 degr inh inactive, HMGR II inh inactive, RanGTP-Impb inh inactive, Runt-SMMHC FRET inactive, PHOSPHO1 inh inactive and Runt-CBFb FRET inactive.
Screening Cc1cc(C)c(S(=O)(=O)Nc2ncn[nH]2)c(C)c1 returned RanGTP-Impb inh inactive and PHOSPHO1 inh inactive.
For Cc1ccc(CCCOC(=O)C[N+]2(C)CCOCC2)cc1 the results were Wee1 degr inh inactive, HMGR II inh inactive, RanGTP-Impb inh inactive, Runt-SMMHC FRET inactive, PHOSPHO1 inh 89 and Runt-CBFb FRET inactive.
`CCOc1ccc(/C=C2\CCCc3c2nc2ccccc2c3C(=O)O)cc1OC` gave RanGTP-Impb inh 29.0 and PHOSPHO1 inh inactive.
Screening O=C(NC(=S)N1CCCCC1c1cccnc1)c1ccc(F)cc1 (centres undefined) returned RanGTP-Impb inh 19 and PHOSPHO1 inh inactive.
For CCOC(=O)N1CCN(c2c(F)cc3[nH]c(=S)[nH]c3c2Br)CC1 the results were Wee1 degr inh inactive, HMGR II inh inactive, RanGTP-Impb inh inactive, Runt-SMMHC FRET inactive, PHOSPHO1 inh 71 and Runt-CBFb FRET inactive.
CCOc1ccc(C(C)NC(=O)c2cc(=O)[nH]c3ccccc23)cc1OCC (centres undefined) was read as RanGTP-Impb inh inactive and PHOSPHO1 inh inactive.
For CC(=O)NC1C(=O)N=C(SCC(=O)Nc2sc3c(c2C#N)CCCCCC3)NC1=O (centres undefined) the results were Wee1 degr inh inactive, HMGR II inh 9.8, RanGTP-Impb inh inactive, Runt-SMMHC FRET inactive, PHOSPHO1 inh inactive and Runt-CBFb FRET inactive.
`Cc1ccc(NC(=O)COC(=O)CN2C(=O)NC(C)(C)C2=O)cc1S(=O)(=O)N1CCOCC1` gave Wee1 degr inh inactive, HMGR II inh 9.7, RanGTP-Impb inh inactive, Runt-SMMHC FRET inactive, PHOSPHO1 inh inactive and Runt-CBFb FRET inactive.
For COC(=O)c1ccccc1NC(=O)NC1CCCC1 the results were Wee1 degr inh 9.5, HMGR II inh inactive, RanGTP-Impb inh inconclusive, Runt-SMMHC FRET inactive, PHOSPHO1 inh inactive and Runt-CBFb FRET inactive.
For CCCc1cc(-c2n[nH]c(=S)n2C(C)c2ccccc2)cs1 (centres undefined) the results were Wee1 degr inh inactive, HMGR II inh inactive, RanGTP-Impb inh inactive, Runt-SMMHC FRET inactive, PHOSPHO1 inh 82.7 and Runt-CBFb FRET inactive.
